Test results from ChEMBL document CHEMBL5058577, “EUbOPEN Chemogenomics Library 2 (Multiplex)” (2022).
Non-standard residues stand in square brackets, D forms with d. Residues, ends and D or L forms follow the SMILES beside them.

Test system: U2OS
Assay: Multiplex assay against U2OS
Format: toxicity, cell-based
Conditions: human
In short: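 Live cells were stained at seeding with Hoechst33342, BioTracker Green Microtubule Cytoskeleton Dye, MitoTracker Red and Annexin V Alexa Fluor 680, then imaged on a CQ1 microscope at 37°C and 5% CO2 after compound addition. CellPathfinder machine-learning gating split cells into Hoechst high-intensity objects or normal cells. Normal cells were split into healthy, pyknosed or fragmented nuclei, and pyknosed cells into mitotic or apoptotic. Tubulin, mitochondrial-mass and membrane-permeability phenotypes are per cents of healthy-nucleus cells.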

[1] = 12 h, 1 µM, compound concentration 1 uM, replicate 1
[2] = 12 h, 1 µM, compound concentration 1 uM, replicate 2
[3] = 12 h, 10 µM, compound concentration 10 uM, replicate 1
[4] = 12 h, 10 µM, compound concentration 10 uM, replicate 2
[5] = 24 h, 1 µM, compound concentration 1 uM, replicate 1
[6] = 24 h, 1 µM, compound concentration 1 uM, replicate 2
[7] = 24 h, 10 µM, compound concentration 10 uM, replicate 1
[8] = 24 h, 10 µM, compound concentration 10 uM, replicate 2
[9] = 48 h, 1 µM, compound concentration 1 uM, replicate 1
[10] = 48 h, 1 µM, compound concentration 1 uM, replicate 2
[11] = 48 h, 10 µM, compound concentration 10 uM, replicate 1
[12] = 48 h, 10 µM, compound concentration 10 uM, replicate 2

SMILES: CC(C)C[C@@H]1NC(=O)[C@@H](C(C)C)NC(=O)[C@@H]2CCCN2C(=O)[C@@H](CC(=O)O)NC(=O)[C@@H](Cc2c[nH]c3ccccc23)NC1=O [BQ-123] (cyclo(L[dW][dD]P[dV]))
- Population Apoptotic (%) [1]: 77%
- Population Fragmented Nuclei (%) [1]: 20%
- Population Healthy Nuclei (%) [1]: 69%
- Population Hoechst High Intensity Objects (%) [1]: 0%
- Population Membrane Permeable-Phenotype (%) [1]: 1%
- Population Mitochondria Different-Phenotype (%) [1]: 1%
- Population Mitotic Cells (%) [1]: 22%
- Population Normal (%) [1]: 99%
- Population Pyknosed Nuclei (%) [1]: 9%
- Population Tubulin-Different-Phenotype (%) [1]: 0%
- Total Cell Count [1]: 228
- Population Apoptotic (%) [2]: 83%
- Population Fragmented Nuclei (%) [2]: 19%
- Population Healthy Nuclei (%) [2]: 75%
- Population Hoechst High Intensity Objects (%) [2]: 2%
- Population Membrane Permeable-Phenotype (%) [2]: 2%
- Population Mitochondria Different-Phenotype (%) [2]: 0%
- Population Mitotic Cells (%) [2]: 16%
- Population Normal (%) [2]: 97%
- Population Pyknosed Nuclei (%) [2]: 5%
- Population Tubulin-Different-Phenotype (%) [2]: 8%
- Total Cell Count [2]: 118
- Population Apoptotic (%) [3]: 78%
- Population Fragmented Nuclei (%) [3]: 29%
- Population Healthy Nuclei (%) [3]: 65%
- Population Hoechst High Intensity Objects (%) [3]: 2%
- Population Membrane Permeable-Phenotype (%) [3]: 8%
- Population Mitochondria Different-Phenotype (%) [3]: 1%
- Population Mitotic Cells (%) [3]: 21%
- Population Normal (%) [3]: 97%
- Population Pyknosed Nuclei (%) [3]: 4%
- Population Tubulin-Different-Phenotype (%) [3]: 3%
- Total Cell Count [3]: 294
- Population Apoptotic (%) [4]: 75%
- Population Fragmented Nuclei (%) [4]: 25%
- Population Healthy Nuclei (%) [4]: 70%
- Population Membrane Permeable-Phenotype (%) [4]: 7%
- Population Mitochondria Different-Phenotype (%) [4]: 4%
- Population Mitotic Cells (%) [4]: 25%
- Population Tubulin-Different-Phenotype (%) [4]: 2%
- Total Cell Count [4]: 99
- Population Apoptotic (%) [5]: 69%
- Population Fragmented Nuclei (%) [5]: 16%
- Population Healthy Nuclei (%) [5]: 75%
- Population Hoechst High Intensity Objects (%) [5]: 0%
- Population Membrane Permeable-Phenotype (%) [5]: 2%
- Population Mitochondria Different-Phenotype (%) [5]: 1%
- Population Mitotic Cells (%) [5]: 30%
- Population Normal (%) [5]: 99%
- Population Pyknosed Nuclei (%) [5]: 8%
- Population Tubulin-Different-Phenotype (%) [5]: 1%
- Total Cell Count [5]: 279
- Population Apoptotic (%) [6]: 85%
- Population Fragmented Nuclei (%) [6]: 11%
- Population Healthy Nuclei (%) [6]: 77%
- Population Membrane Permeable-Phenotype (%) [6]: 6%
- Population Mitochondria Different-Phenotype (%) [6]: 0%
- Population Mitotic Cells (%) [6]: 14%
- Population Pyknosed Nuclei (%) [6]: 10%
- Population Tubulin-Different-Phenotype (%) [6]: 3%
- Total Cell Count [6]: 137
- Population Apoptotic (%) [7]: 92%
- Population Fragmented Nuclei (%) [7]: 24%
- Population Healthy Nuclei (%) [7]: 67%
- Population Hoechst High Intensity Objects (%) [7]: 2%
- Population Membrane Permeable-Phenotype (%) [7]: 8%
- Population Mitochondria Different-Phenotype (%) [7]: 2%
- Population Mitotic Cells (%) [7]: 8%
- Population Normal (%) [7]: 97%
- Population Pyknosed Nuclei (%) [7]: 7%
- Population Tubulin-Different-Phenotype (%) [7]: 4%
- Total Cell Count [7]: 338
- Population Apoptotic (%) [8]: 100%
- Population Healthy Nuclei (%) [8]: 74%
- Population Hoechst High Intensity Objects (%) [8]: 0%
- Population Membrane Permeable-Phenotype (%) [8]: 6%
- Population Mitochondria Different-Phenotype (%) [8]: 8%
- Population Mitotic Cells (%) [8]: 0%
- Population Normal (%) [8]: 99%
- Population Pyknosed Nuclei (%) [8]: 1%
- Total Cell Count [8]: 113
- Population Apoptotic (%) [9]: 77%
- Population Fragmented Nuclei (%) [9]: 14%
- Population Healthy Nuclei (%) [9]: 79%
- Population Hoechst High Intensity Objects (%) [9]: 1%
- Population Membrane Permeable-Phenotype (%) [9]: 3%
- Population Mitochondria Different-Phenotype (%) [9]: 1%
- Population Mitotic Cells (%) [9]: 22%
- Population Normal (%) [9]: 98%
- Population Pyknosed Nuclei (%) [9]: 5%
- Population Tubulin-Different-Phenotype (%) [9]: 3%
- Total Cell Count [9]: 407
- Population Apoptotic (%) [10]: 100%
- Population Fragmented Nuclei (%) [10]: 18%
- Population Healthy Nuclei (%) [10]: 70%
- Population Mitochondria Different-Phenotype (%) [10]: 3%
- Population Mitotic Cells (%) [10]: 0%
- Population Pyknosed Nuclei (%) [10]: 10%
- Population Tubulin-Different-Phenotype (%) [10]: 2%
- Total Cell Count [10]: 226
- Population Apoptotic (%) [11]: 94%
- Population Fragmented Nuclei (%) [11]: 19%
- Population Healthy Nuclei (%) [11]: 70%
- Population Hoechst High Intensity Objects (%) [11]: 1%
- Population Membrane Permeable-Phenotype (%) [11]: 5%
- Population Mitochondria Different-Phenotype (%) [11]: 2%
- Population Mitotic Cells (%) [11]: 5%
- Population Normal (%) [11]: 98%
- Population Pyknosed Nuclei (%) [11]: 9%
- Population Tubulin-Different-Phenotype (%) [11]: 3%
- Total Cell Count [11]: 435
- Population Apoptotic (%) [12]: 81%
- Population Fragmented Nuclei (%) [12]: 20%
- Population Healthy Nuclei (%) [12]: 66%
- Population Mitochondria Different-Phenotype (%) [12]: 6%
- Population Mitotic Cells (%) [12]: 18%
- Population Pyknosed Nuclei (%) [12]: 12%
- Population Tubulin-Different-Phenotype (%) [12]: 2%
- Total Cell Count [12]: 131
